Among the data in ChEMBL document CHEMBL1153266, “Synthesis and biological activity of anticoccidial agents: 2,3-diarylindoles” (Bioorg Med Chem Lett, 2009) are Activity and IC50 values, retold here.

Test [1] concerns Eimeria acervulina. Put plainly: Antiparasitic activity against Eimeria acervulina at 50 ppm administered orally through feed after 7 days. The test is classed as functional. In outline:
(§1)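 Each compound was given orally in the feed, and its anticoccidial activity was ranked in a seven-day efficacy model. Each Eimeria species got its own quantitative measure.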

In test [2] the test system is Eimeria tenella. In words: Antiparasitic activity against Eimeria tenella at 50 ppm administered orally through feed after 7 days. The test is classed as functional. The method in brief:
as §1

The subject of test [3] is Eimeria mitis. Put plainly: Antiparasitic activity against Eimeria mitis at 50 ppm administered orally through feed after 7 days. The test is classed as functional. The method in brief:
as §1

Test [4] has as its target cGMP-dependent protein kinase (Eimeria tenella, UniProt Q8MMZ8). Put plainly: Inhibition of Eimeria tenella parasite-specific cGMP-dependent protein kinase.
Test [5] concerns Eimeria maxima. In words: Antiparasitic activity against Eimeria maxima at 50 ppm administered orally through feed after 7 days. Format: functional. The method in brief:
as §1

Test [6] deals with Eimeria mitis. Put plainly: Antiparasitic activity against Eimeria mitis at 6 ppm administered orally through feed after 7 days. The test is classed as functional. The method in brief:
as §1

Test [7] relates to Eimeria maxima. In words: Antiparasitic activity against Eimeria maxima at 6 ppm administered orally through feed after 7 days. Format: functional. The method in brief: as §1
Test [8] has as its system Eimeria acervulina. Put plainly: Antiparasitic activity against Eimeria acervulina at 6 ppm administered orally through feed after 7 days. Format: functional. In outline: as §1
In test [9] the test system is Eimeria tenella. Put plainly: Antiparasitic activity against Eimeria tenella at 6 ppm administered orally through feed after 7 days. Format: functional. The method in brief:
as §1

The source made the active and inactive calls. No cut-off for these calls is given here.

Chain of cGMP-dependent protein kinase (Q8MMZ8 whole entry): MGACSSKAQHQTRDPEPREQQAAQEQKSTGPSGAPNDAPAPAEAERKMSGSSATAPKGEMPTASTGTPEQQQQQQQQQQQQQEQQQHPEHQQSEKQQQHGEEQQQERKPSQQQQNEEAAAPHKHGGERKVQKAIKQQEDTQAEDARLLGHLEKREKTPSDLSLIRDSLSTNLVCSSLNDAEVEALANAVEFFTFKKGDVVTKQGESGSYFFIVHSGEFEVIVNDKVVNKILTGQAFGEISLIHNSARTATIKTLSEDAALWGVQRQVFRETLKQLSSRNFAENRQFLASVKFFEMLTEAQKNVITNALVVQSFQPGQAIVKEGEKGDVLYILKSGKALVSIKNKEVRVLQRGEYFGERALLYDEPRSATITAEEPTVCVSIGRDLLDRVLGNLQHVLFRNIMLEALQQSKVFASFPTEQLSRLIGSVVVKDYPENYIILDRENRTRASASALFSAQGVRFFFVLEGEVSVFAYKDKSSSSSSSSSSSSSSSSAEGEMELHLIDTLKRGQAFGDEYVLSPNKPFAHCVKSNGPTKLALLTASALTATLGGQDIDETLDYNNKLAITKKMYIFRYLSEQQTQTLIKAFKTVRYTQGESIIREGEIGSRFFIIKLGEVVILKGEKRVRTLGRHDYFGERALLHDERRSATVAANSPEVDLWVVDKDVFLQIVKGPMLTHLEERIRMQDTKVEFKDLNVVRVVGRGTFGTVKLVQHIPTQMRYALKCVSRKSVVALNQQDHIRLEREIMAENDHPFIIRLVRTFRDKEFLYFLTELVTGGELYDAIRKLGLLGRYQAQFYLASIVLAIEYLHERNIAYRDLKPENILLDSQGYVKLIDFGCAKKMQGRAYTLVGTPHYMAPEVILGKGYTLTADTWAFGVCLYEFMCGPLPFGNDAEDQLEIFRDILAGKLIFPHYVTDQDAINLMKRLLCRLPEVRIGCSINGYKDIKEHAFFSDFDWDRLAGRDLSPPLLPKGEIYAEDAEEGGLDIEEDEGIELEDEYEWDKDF

As usually defined, the IC50 is the concentration at which inhibition is half-maximal. On to `CN1CCN(Cc2ccc3c(-c4ccncc4)c(-c4ccc(F)cc4)[nH]c3c2)CC1`, for which the Activity in the test on Eimeria acervulina [1] was below 50%; with Eimeria tenella [2], 80%; in the test on Eimeria mitis [3], below 50%. Moreover, in test [4], half-maximal inhibition (IC50) required 8.9 nM.
With `CCN1CCC(c2ccc3c(-c4ccncc4)c(-c4ccc(F)cc4)[nH]c3c2)CC1`, the Activity was below 50% with Eimeria acervulina [1], 80% in the test on Eimeria maxima [5], 50% in the test on Eimeria tenella [2] and 80% in the test on Eimeria mitis [3]. Also, the IC50 in test [4] stood at 0.16 nM.
`CN1CCC(c2ccn3c(-c4ccnc(N)n4)c(-c4ccc(F)cc4)nc3c2)CC1`: the Activity with Eimeria mitis [6] is 80%; in the test with Eimeria maxima [7], 100%; in the test with Eimeria acervulina [8] it was 80%; with Eimeria tenella [9] it was 100%.
Take `Fc1ccc(-c2[nH]c3cc(C4CCNCC4)ccc3c2-c2ccncn2)cc1`: the Activity in the test with Eimeria acervulina [1], in the test with Eimeria maxima [5], in the test with Eimeria tenella [2] and with Eimeria mitis [3] was below 50% throughout. The IC50 in [4] was 0.65 nM.
With `CN1CCC(c2ccc3c(-c4ccncn4)c(-c4ccc(F)cc4)[nH]c3c2)CC1`, the Activity with Eimeria acervulina [1] was 99%; with Eimeria maxima [5], below 50%; in the test on Eimeria tenella [2], below 50%; in the test on Eimeria mitis [3], 50%. Besides, the concentration for half-maximal inhibition (IC50) in [4] was 0.4 nM.
Turning to `CN1CC(c2ccc3c(-c4ccncc4)c(-c4ccc(F)cc4)[nH]c3c2)C1`, the Activity with Eimeria acervulina [1] is reported as below 50%; with Eimeria tenella [2], 50%; with Eimeria mitis [3], below 50%. The compound also yielded an IC50 in test [4] of 0.62 nM.
For the compound `CN1CCN(C(=O)c2ccc3[nH]c(-c4ccc(F)cc4)c(-c4ccncc4)c3c2)CC1`, the Activity in the test on Eimeria acervulina [1] is given as below 50%; with Eimeria tenella [2] it was 80%. Besides, the outcome in the test with Eimeria mitis [3] was inactive. In test [4], this compound gave an IC50 of 12.7 nM.
Consider `OCCN1CCC(c2ccc3c(-c4ccncc4)c(-c4ccc(F)cc4)[nH]c3c2)CC1`, for which the Activity in the test with Eimeria acervulina [1] is 80%; with Eimeria maxima [5], below 50%; in the test with Eimeria tenella [2], 50%; in the test on Eimeria mitis [3], 80%. The compound further came in with an IC50 in [4] of 0.1 nM.
Consider `Nc1nccc(-c2c(-c3ccc(F)cc3)[nH]c3cc(C4CCN(CCO)CC4)ccc23)n1`, for which the Activity in the test with Eimeria acervulina [1], in the test with Eimeria maxima [5] and in the test with Eimeria tenella [2] was below 50% each time. Half-maximal inhibition in test [4] (IC50) required 0.3 nM.
In the case of `OCCN1CCC(c2ccc3c(-c4ccncn4)c(-c4ccc(F)cc4)[nH]c3c2)CC1`, the Activity with Eimeria acervulina [1] is given as 50%; with Eimeria maxima [5], below 50%; with Eimeria tenella [2], 99%; in the test with Eimeria mitis [3], 100%. This compound gave an IC50 in test [4] of 0.8 nM.
Regarding `Nc1nccc(-c2c(-c3ccc(F)cc3)[nH]c3cc(C4CCNCC4)ccc23)n1`, the Activity in the test on Eimeria acervulina [1], in the test with Eimeria maxima [5] and in the test with Eimeria tenella [2] was below 50% in each case. In [4], half-maximal inhibition (IC50) required 0.21 nM.
On to `CN1CCC(Cc2ccc3c(-c4ccncc4)c(-c4ccc(F)cc4)[nH]c3c2)CC1`, for which the Activity in the test on Eimeria acervulina [1] was below 50%; with Eimeria tenella [2] it was below 50%; with Eimeria mitis [3] it was 50%. For the same compound, in test [4], half-maximal inhibition (IC50) required 1.6 nM.
On to `Fc1ccc(-c2[nH]c3cc(N4CCOCC4)ccc3c2-c2ccncc2)cc1`, for which the Activity is listed as below 50% with Eimeria acervulina [1], 50% with Eimeria tenella [2] and below 50% in the test on Eimeria mitis [3]. Also, 9.2 nM corresponded to half-maximal inhibition in test [4] (IC50).
As for `CN1CCC(c2ccc3c(-c4ccncc4)c(-c4ccc(F)cc4)[nH]c3c2)CC1`, the Activity in the test on Eimeria acervulina [1] was found to be 99%; with Eimeria maxima [5] it was 50%; in the test on Eimeria tenella [2], 50%; in the test with Eimeria mitis [3] it was 99%. Moreover, the IC50 in test [4] was 0.15 nM.
With `CN1CCC(c2ccc3c(-c4ccnc(N)n4)c(-c4ccc(F)cc4)[nH]c3c2)CC1`, the Activity with Eimeria acervulina [1] is on record as below 50%; in the test on Eimeria maxima [5] it was below 50%; with Eimeria tenella [2], 80%. Further, the IC50 in test [4] was found to be 0.22 nM.
In the case of `CN1CCN(c2ccc3c(-c4ccncc4)c(-c4ccc(F)cc4)[nH]c3c2)CC1`, the Activity in the test on Eimeria acervulina [1], in the test on Eimeria tenella [2] and with Eimeria mitis [3] was below 50% each time.
As to `Fc1ccc(-c2[nH]c3cc(C4CCNCC4)ccc3c2-c2ccncc2)cc1`, the Activity in the test on Eimeria acervulina [1], in the test with Eimeria maxima [5], in the test with Eimeria tenella [2] and with Eimeria mitis [3] was below 50% throughout. Further, in [4], it took 0.15 nM to reach half-maximal inhibition (IC50).
